From ChEMBL document CHEMBL5150051, “Identification and Characterization of a Novel Indoleamine 2,3-Dioxygenase 1 Protein Degrader for Glioblastoma” (J Med Chem, 2022)
Active and inactive are the calls of the source. No cut-off for these calls is given here.

Columns and labels:
[1] = target: T1, Protein cereblon/Indoleamine 2,3-dioxygenase 1 (Homo sapiens, UniProt P14902+Q96SW2); experiment: Protac activity at IDO1/CRBN in IFNgamma-stimulated human GBM43 cells assessed as IDO1 degradation by measuring decrease in protein level measured after 24 hrs by Western blotting analysis; assay type: cell-based; conditions: GBM, dose 0.1-10 µM, DDE = dose-dependent effect
How it was run: (§1)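 GBM43 cells stimulated with 50 ng/mL human IFNγ for 24 h, then treated across 0.01 to 30 μM for 24 h. IDO1 was quantified by western blot densitometry as percent of IFNγ-induced untreated level. DC50 came from the dose-response curve; n = 3 independent experiments, mean ± SEM.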
Target sequence in this assay (P14902 whole entry, looked up): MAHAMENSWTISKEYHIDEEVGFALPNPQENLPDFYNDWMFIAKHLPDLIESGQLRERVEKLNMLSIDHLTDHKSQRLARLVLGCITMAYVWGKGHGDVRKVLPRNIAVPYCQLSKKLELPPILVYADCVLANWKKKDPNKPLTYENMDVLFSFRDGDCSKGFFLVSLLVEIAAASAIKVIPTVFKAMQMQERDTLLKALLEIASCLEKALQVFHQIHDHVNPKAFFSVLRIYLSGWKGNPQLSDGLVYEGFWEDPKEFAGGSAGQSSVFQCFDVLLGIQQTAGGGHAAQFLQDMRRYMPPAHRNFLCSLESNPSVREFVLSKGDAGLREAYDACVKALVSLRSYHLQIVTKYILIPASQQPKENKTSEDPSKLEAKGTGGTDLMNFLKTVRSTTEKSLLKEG
Target sequence in this assay (Q96SW2 whole entry, looked up): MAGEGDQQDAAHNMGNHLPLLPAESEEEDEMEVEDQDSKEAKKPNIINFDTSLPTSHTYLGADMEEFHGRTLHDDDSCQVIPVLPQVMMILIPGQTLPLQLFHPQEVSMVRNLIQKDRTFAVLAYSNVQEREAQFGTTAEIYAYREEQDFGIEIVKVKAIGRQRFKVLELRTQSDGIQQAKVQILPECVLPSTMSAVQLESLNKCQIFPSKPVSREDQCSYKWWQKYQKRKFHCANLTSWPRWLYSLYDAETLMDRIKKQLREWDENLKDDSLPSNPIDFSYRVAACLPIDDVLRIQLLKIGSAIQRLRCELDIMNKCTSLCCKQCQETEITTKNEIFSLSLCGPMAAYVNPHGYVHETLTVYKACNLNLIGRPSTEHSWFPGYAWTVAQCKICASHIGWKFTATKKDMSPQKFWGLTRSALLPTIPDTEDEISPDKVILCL

[2] = target: T1, Protein cereblon/Indoleamine 2,3-dioxygenase 1; experiment: Protac activity at CRBN/IDO1 in enzyme-null cDNA transfected in human U87 cells assessed as IDO1 degradation by measuring decrease in protein level measured at 0.1 to 10 uM after 24 hrs by Western blotting analysis; assay type: cell-based; conditions: dose 0.1-10 µM
Target sequence in this assay (P14902 whole entry, looked up): as the sequence (P14902 whole entry, looked up) above
Target sequence in this assay (Q96SW2 whole entry, looked up): as the sequence (Q96SW2 whole entry, looked up) above

[3] = target: T1, Protein cereblon/Indoleamine 2,3-dioxygenase 1; experiment: Protac activity at IDO1/CRBN in IFNgamma-stimulated human GBM43 cells assessed as IDO1 degradation by measuring decrease in protein level measured at 10 uM for 16 to 96 hrs by Western blotting analysis; assay type: cell-based; conditions: GBM43 cell, time 16-96 hrs
Target sequence in this assay (P14902 whole entry, looked up): as the sequence (P14902 whole entry, looked up) above
Target sequence in this assay (Q96SW2 whole entry, looked up): as the sequence (Q96SW2 whole entry, looked up) above

[4] = target: T1, Protein cereblon/Indoleamine 2,3-dioxygenase 1; experiment: Protac activity at CRBN/IDO1 in IFNgamma-stimulated human PC-3 cells assessed as decrease in kynurenine level at 10 uM measured after 24 hrs by Ehrlich's test; assay type: cell-based
Target sequence in this assay (P14902 whole entry, looked up): as the sequence (P14902 whole entry, looked up) above
Target sequence in this assay (Q96SW2 whole entry, looked up): as the sequence (Q96SW2 whole entry, looked up) above

[5] = target: T1, Protein cereblon/Indoleamine 2,3-dioxygenase 1; experiment: Protac activity at IDO1/CRBN in IFNgamma-stimulated human PBMC cells isolated form non-GBM patient assessed as IDO1 degradation by measuring decrease in intracellular protein level measured after 24 hrs by Western blotting analysis; assay type: cell-based; conditions: DDE = dose-dependent effect
Target sequence in this assay (P14902 whole entry, looked up): as the sequence (P14902 whole entry, looked up) above
Target sequence in this assay (Q96SW2 whole entry, looked up): as the sequence (Q96SW2 whole entry, looked up) above

[6] = Drug uptake in C57BL/6 mouse liver at 100 mg/kg, ip treated 5 days/week for 3 weeks by LC/MS/MS analysis; assay type: ADME, organism-based; conditions: in vivo, 504 h
[7] = target: T1, Protein cereblon/Indoleamine 2,3-dioxygenase 1; experiment: Protac activity at IDO1/CRBN in IFNgamma-stimulated human GBM6 cells assessed as IDO1 degradation measured after 24 hrs by Western blotting analysis; assay type: cell-based; conditions: dose 0.1-10 µM, DDE = dose-dependent effect
Target sequence in this assay (P14902 whole entry, looked up): as the sequence (P14902 whole entry, looked up) above
Target sequence in this assay (Q96SW2 whole entry, looked up): as the sequence (Q96SW2 whole entry, looked up) above

[8] = test system: Mus musculus; experiment: In vivo Protac activity at IDO1/CRBN in luciferase-modified GL261 cells engrafted mouse cancer model assessed as increase in survival time measured at 25 mg/kg, ip treated 14 days post tumor implantation; conditions: time 14 day
[9] = target: T1, Protein cereblon/Indoleamine 2,3-dioxygenase 1; experiment: Protac activity at IDO1/CRBN in IFNgamma-stimulated human GBM43 cells assessed as IDO1 degradation measured after 24 hrs by Western blotting analysis; assay type: cell-based, GBM43 cell; how it was run: as §1
[10] = target: T1, Protein cereblon/Indoleamine 2,3-dioxygenase 1; experiment: Binding affinity to CRBN /IDO1 (unknown origin) assessed as ternary complex stability by measuring half-life by bio-layer interferometry assay; assay type: protein assay
How it was run: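 For the ternary complex, compound was preincubated with a 25-fold molar excess of CRBN, and binding of this binary complex to IDO1 was followed in real time.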

[11] = target: T1, Protein cereblon/Indoleamine 2,3-dioxygenase 1; experiment: Protac activity at IDO1/CRBN in IFNgamma-stimulated human KNS-42 cells assessed as IDO1 degradation measured after 24 hrs by Western blotting analysis; assay type: cell-based; conditions: dose 0.1-10 µM, DDE = dose-dependent effect
[12] = target: T1, Protein cereblon/Indoleamine 2,3-dioxygenase 1; experiment: Protac activity at CRBN/IDO1 non-enzyme mediated p65 phosphorylation in enzyme-null cDNA transfected in IFNgamma-stimulated human U87 cells measured at 0.1 to 10 uM after 24 hrs by Western blotting analysis; assay type: cell-based; conditions: dose 0.1-10 µM
[13] = target: T1, Protein cereblon/Indoleamine 2,3-dioxygenase 1; experiment: Protac activity at CRBN/IDO1 in IFNgamma-stimulated human U87 cells assessed as decrease in kynurenine level measured after 24 hrs by Ehrlich's test; assay type: cell-based; conditions: DDE = dose-dependent effect
How it was run: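 U87 or GBM43 cells given compound together with 50 ng/mL IFNγ for 24 h. Supernatant kynurenine was measured with Ehrlich's reagent. Cells cultured without IFNγ served as control.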

[14] = target: T1, Protein cereblon/Indoleamine 2,3-dioxygenase 1; experiment: Protac activity at CRBN/IDO1 non-enzyme mediated NF-kappaB signal in IFNgamma-stimulated human GBM43 cells assessed as decrease in p65 phosphorylation at 0.1 to 10 uM measured after 24 hrs Western blotting assay; assay type: cell-based; conditions: GBM43 cell, dose 0.1-10 µM
How it was run: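 IFNγ-stimulated cells were induced for 24 h, then treated at several concentrations for 24 h. Lysates were western blotted for IDO1, phospho-p65, total p65 and GAPDH.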

[15] = target: T1, Protein cereblon/Indoleamine 2,3-dioxygenase 1; experiment: Protac activity at CRBN/IDO1-FLAG expressed in human U87 cells assessed as IDO1 degradation measured at 1 to 10 uM after 24 hrs by Western blotting analysis; assay type: cell-based; conditions: dose 1-10 µM
[16] = Toxicity in C57BL/6 mouse assessed as mortality at 100 mg/kg, ip treated 5 days/week for 3 weeks; assay type: organism-based; conditions: in vivo, 504 h
[17] = target: T1, Protein cereblon/Indoleamine 2,3-dioxygenase 1; experiment: Protac activity at IDO1/CRBN in IFNgamma-stimulated human U87 cells assessed as IDO1 degradation measured after 24 hrs by Western blotting analysis; assay type: cell-based
How it was run: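 U87 cells given human IFNγ 50 ng/mL for 24 h to induce IDO1, then PROTAC over a dose range starting at 0.01 μM and rising to 30 μM for 24 h. Western blot read-out. IDO1 band densitometry normalized to untreated samples and fitted to give DC50, the concentration giving 50% IDO1 degradation. n = 3 independent experiments, mean ± SEM.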
Target sequence in this assay (P14902 whole entry): as the sequence (P14902 whole entry, looked up) above
Target sequence in this assay (Q96SW2 whole entry): as the sequence (Q96SW2 whole entry, looked up) above

[18] = target: T1, Protein cereblon/Indoleamine 2,3-dioxygenase 1; experiment: Protac activity at CRBN/IDO1-FLAG expressed in human U87 cells assessed as IDO1 degradation at 10 uM measured in presence of IDO1 inhibitor BGB-7204 by immunoprecipitated ubiquitination assay; assay type: cell-based
[19] = Drug uptake in C57BL/6 mouse pancreas at 50 mg/kg, ip treated 5 days/week for 3 weeks by LC/MS/MS analysis; assay type: ADME, organism-based; conditions: in vivo, 504 h
[20] = target: T1, Protein cereblon/Indoleamine 2,3-dioxygenase 1; experiment: Protac activity at CRBN/IDO1-FLAG expressed in human U87 cells assessed as IDO1 degradation in intracellular cytoplasmic compartment measured at 1 to 10 uM after 24 hrs by Western blotting analysis; assay type: subcellular; conditions: Cytoplasm, dose 1-10 µM
[21] = target: T1, Protein cereblon/Indoleamine 2,3-dioxygenase 1; experiment: Protac activity at IDO1/CRBN in IFNgamma-stimulated human DIPG007 cells assessed as IDO1 degradation measured after 24 hrs by Western blotting analysis; assay type: cell-based; conditions: HSJD-DIPG-007, dose 0.1-10 µM, DDE = dose-dependent effect
[22] = target: T1, Protein cereblon/Indoleamine 2,3-dioxygenase 1; experiment: Protac activity at CRBN/IDO1 in IFNgamma-stimulated human CD18 cells assessed as decrease in kynurenine level at 10 uM measured after 24 hrs by Ehrlich's test; assay type: cell-based; conditions: CD18 cell
[23] = Drug uptake in C57BL/6 mouse intestine at 100 mg/kg, ip treated 5 days/week for 3 weeks by LC/MS/MS analysis; assay type: ADME, organism-based; conditions: in vivo, 504 h
[24] = target: Indoleamine 2,3-dioxygenase 1 (Homo sapiens, UniProt P14902); experiment: Binding affinity to IDO1 (unknown origin) assessed as binary complex stability by measuring half-life by bio-layer interferometry assay
Indoleamine 2,3-dioxygenase 1, sequence (P14902 whole entry, looked up): as the sequence (P14902 whole entry, looked up) above

[25] = Half life in C57BL/6 mouse plasma at 25 mg/kg, ip; assay type: ADME, organism-based
[26] = Drug uptake in C57BL/6 mouse pancreas at 100 mg/kg, ip treated 5 days/week for 3 weeks by LC/MS/MS analysis; assay type: ADME, organism-based; conditions: in vivo, 504 h

Structure (SMILES): C[C@@H](C(=O)Nc1ccc(OC2CCN(C(=O)CCOCCOCCNc3cccc4c3C(=O)N(C3CCC(=O)NC3=O)C4=O)CC2)cc1)[C@H]1CC[C@@H](c2ccnc3ccc(F)cc32)CC1 (some centres not stated)
- Activity [1]: Dde
- Activity [2]: Active
- Activity [3]: Active
- inhibition [4]: Active
- Activity [5]: Dde
- Drug uptake [6]: Active
- Activity [7]: Dde
- Time [8]: 45 days
- EC50 [9]: 544 nM
- Activity ([9]; GBM43 cell, dose 1-10 µM, DDE = dose-dependent effect): Dde
- T1/2 [10]: 7.7 min
- Activity [11]: Dde
- inhibition [12]: Active
- inhibition [13]: Dde
- inhibition [14]: Active
- Activity [15]: Active
- Activity [16]: Toxic
- EC50 [17]: 329 nM
- Activity [18]: Active
- Drug uptake [19]: Active
- Activity [20]: Active
- Activity [21]: Dde
- inhibition [22]: Active
- Drug uptake [23]: Active
- T1/2 [24]: 0.267 min
- half-life [25]: 150 min
- Drug uptake [26]: Active
